Laboratory results published in BindingDB's records for doi:10.1016/j.bmc.2008.10.024 (National Cancer Institute-Frederick, 2008).

Target: E3 ubiquitin-protein ligase Mdm2 (Homo sapiens, UniProt Q00987)
Experiment: Inhibition of GST fused human Hdm2 assessed as polyubiquitylation by electrochemiluminescence assay
How it was run: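 Cell-free ubiquitylation. Lysate GST-Hdm2 captured on glutathione-coated wells for 1 h at RT. E1/UbcH5B were pre-charged with ubiquitin, ATP and DTT in PBS for 30 min, then added with sample for 30 min at RT. Read-out was ruthenium anti-polyubiquitin electrochemiluminescence, normalised between no-inhibitor (0%) and EDTA (100%). Tested at 100–0.02 µg/mL in quadruplicate.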

E3 ubiquitin-protein ligase Mdm2, sequence (Q00987 whole entry, the tested form may be a part): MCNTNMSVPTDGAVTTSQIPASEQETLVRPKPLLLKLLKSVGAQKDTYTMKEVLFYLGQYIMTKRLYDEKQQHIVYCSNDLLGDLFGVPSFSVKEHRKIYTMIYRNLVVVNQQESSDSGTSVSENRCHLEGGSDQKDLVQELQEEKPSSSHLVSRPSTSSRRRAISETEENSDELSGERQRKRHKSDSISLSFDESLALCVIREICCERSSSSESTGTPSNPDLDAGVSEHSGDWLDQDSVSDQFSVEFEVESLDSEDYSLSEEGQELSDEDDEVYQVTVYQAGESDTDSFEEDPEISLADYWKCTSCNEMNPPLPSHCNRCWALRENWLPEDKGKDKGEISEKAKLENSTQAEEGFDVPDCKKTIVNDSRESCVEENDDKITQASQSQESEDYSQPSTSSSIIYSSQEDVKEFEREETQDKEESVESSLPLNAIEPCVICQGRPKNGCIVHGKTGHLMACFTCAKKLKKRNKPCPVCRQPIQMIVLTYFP

With `NCCc1c2c(c3c4c(c5ccccc5nc14)C=CN3)OCS2` [Lissoclinidine B] the IC50 was 58.6 µM.
